Experiments:
[1] = Ratio of drug level in tumor to blood in human LNCAP cells xenografted NCR nu/nu mouse at 0.19 to 0.36 MBq, iv at 1 hr; type: ADME, organism-based
Method in brief: (§1)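 NCr nu/nu male mice carrying subcutaneous right-flank LNCaP xenografts (2 × 10^6 cells in Matrigel:DPBS), used 4–7 weeks after inoculation. Tail-vein injection of 0.19–0.36 MBq 125I tracer in 0.9% saline. Killed at 1 and 6 h; tissues collected and counted, expressed as %ID/g ± SEM. Group sizes n = 2–3.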

LNCaP [2] = assay: Drug internalization in PSMA expressing human LNCAP cells at 10 nM incubated for 2 hrs at 37 degC measured for 10 mins by gamma counting analysis; type: ADME, cell-based; details: 0.01 µM
Tumour [3] = assay: Drug uptake in tumor of human LNCAP cells xenografted NCR nu/nu mouse at 0.19 to 0.36 MBq, iv at 6 hrs; type: ADME, organism-based, Neoplasm; details: in vivo; method in brief: as §1
LNCaP [4] = assay: Drug internalization in PSMA expressing human LNCAP cells at 10 nM incubated for 2 hrs at 4 degC measured for 10 mins by gamma counting analysis; type: ADME, cell-based; details: 0.01 µM
[5] = Drug uptake in thyroid gland of human LNCAP cells xenografted NCR nu/nu mouse at 0.19 to 0.36 MBq, iv at 1 to 6 hrs; type: ADME, organism-based; details: in vivo; method in brief: as §1
[6] = Drug uptake in gall bladder of human LNCAP cells xenografted NCR nu/nu mouse at 0.19 to 0.36 MBq, iv at 6 hrs; type: ADME, organism-based; method in brief: as §1
[7] = Drug uptake in gall bladder of human LNCAP cells xenografted NCR nu/nu mouse at 0.19 to 0.36 MBq, iv at 1 hr; type: ADME, organism-based; details: in vivo; method in brief: as §1
[8] = Chemical stability in solid state at -10 degC; type: physicochemical
Tumour [9] = assay: Drug uptake in tumor of human LNCAP cells xenografted NCR nu/nu mouse at 0.19 to 0.36 MBq, iv at 1 hr; type: ADME, organism-based, Neoplasm; details: in vivo; method in brief: as §1
[10] = Ratio of drug level in tumor to blood in human LNCAP cells xenografted NCR nu/nu mouse at 0.19 to 0.36 MBq, iv at 6 hrs; type: ADME, organism-based; method in brief: as §1
[11] = Stability of compound in saline up to 48 hrs; type: physicochemical; details: buffer
Kidney [12] = assay: Drug uptake in kidney of human LNCAP cells xenografted NCR nu/nu mouse at 0.19 to 0.36 MBq, iv at 1 hr; type: ADME, organism-based; details: in vivo; method in brief: as §1
Blood = assay: Drug uptake in blood of human LNCAP cells xenografted NCR nu/nu mouse at 0.19 to 0.36 MBq, iv at 1 hr; type: ADME, organism-based; details: in vivo; method in brief: as §1
Kidney [13] = assay: Drug uptake in kidney of human LNCAP cells xenografted NCR nu/nu mouse at 0.19 to 0.36 MBq, iv at 6 hrs; type: ADME, organism-based; details: in vivo; method in brief: as §1
[14] = Drug uptake in small intestine of human LNCAP cells xenografted NCR nu/nu mouse at 0.19 to 0.36 MBq, iv at 6 hrs; type: ADME, organism-based; details: in vivo; method in brief: as §1
[15] = Drug uptake in small intestine of human LNCAP cells xenografted NCR nu/nu mouse at 0.19 to 0.36 MBq, iv at 1 hr; type: ADME, organism-based; details: in vivo; method in brief: as §1
LNCaP [16] = assay: Drug internalization in PSMA expressing human LNCAP cells at 5 nM incubated for 2 hrs at 37 degC measured for 10 mins by gamma counting analysis; type: ADME, cell-based; details: 0.005 µM
LNCaP [17] = assay: Drug internalization in PSMA expressing human LNCAP cells at 5 nM incubated for 2 hrs at 4 degC measured for 10 mins by gamma counting analysis; type: ADME, cell-based; details: 0.005 µM

Row | Kp at 1 h [1] | Drug uptake (LNCaP [2]) | Drug uptake (Tumour [3]) [% ID/g] | Drug uptake (LNCaP [4]) | Drug uptake [5] | Drug uptake ([6]; in vivo, 6 h) | Drug uptake [7] | Stability [8] [weeks] | Drug uptake (Tumour [9]) [% ID/g] | Kp at 6 h [10] | Stability [11] | Drug uptake (Kidney [12]) [% ID/g] | Drug uptake (Blood) [% ID/g] | Drug uptake (Kidney [13]) [% ID/g] | Drug uptake [14] [% ID/g] | tissue uptake at 6 h ([6]; NCR nu/nu, gall bladder, read-out: Drug uptake) [%ID/g] | Drug uptake [15] [% ID/g] | Drug uptake (LNCaP [16]) | Drug uptake (LNCaP [17]) | Structure (SMILES)
1 | 10 | Active | 3.24 | Not Active | Active | Not Active | Active | 3 | 3.01 | 3.4 | Stable | – | – | – | – | – | – | – | – | O=C(O)CC[C@H](NC(=O)N[C@@H](CCCCNC(=O)Cn1nnc(COCCOCCOCCOCCOCCOCCOCCOCCNc2ccc([N+](=O)[O-])cc2[N+](=O)[O-])c1[125I])C(=O)O)C(=O)O
2 | 35 | – | 9.8 | – | – | – | 92.46 % ID/g | – | 12.21 | 59 | – | 68.35 | 0.36 | 66.46 | 2.18 | 7.89 | 47.37 | – | – | O=C(O)CC[C@H](NC(=O)N[C@@H](CCCCNC(=O)Cn1nnc([125I])c1CNc1ccc([N+](=O)[O-])cc1[N+](=O)[O-])C(=O)O)C(=O)O
3 | – | – | – | – | – | – | – | – | – | – | – | – | – | – | – | – | – | Active | Not Active | O=C(O)CC[C@H](NC(=O)N[C@@H](CCCCNC(=O)Cn1cc([125I])nn1)C(=O)O)C(=O)O
